Measurements from ChEMBL document CHEMBL1153900, “Structure-activity studies of echinomycin antibiotics against drug-resistant and biofilm-forming Staphylococcus aureus and Enterococcus faecalis” (Bioorg Med Chem Lett, 2009).
pIC50: −log10 of the molar value. ≈ marks a conversion by molar mass, not a printed value. Calls of active or inactive are those of the source. No cut-off for these calls is given here.

Columns and labels:
Staphylococcus aureus [1] = experiment: Antimicrobial activity against methicillin-resistant Staphylococcus aureus L32 clinical isolate by CLIS method; format: functional
Procedure, shortened: (§1)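 MIC and MBC determined against biofilm-forming strains: MSSA ATCC 35556, E. faecalis ATCC 29212, and two clinical biofilm-forming MRSA isolates (L32, L44) obtained from patient blood samples.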

Staphylococcus aureus [2] = experiment: Antimicrobial activity against methicillin-resistant Staphylococcus aureus L44 clinical isolate by CLIS method; format: functional; procedure, shortened: as §1
HCT-116 = experiment: Cytotoxicity against human HCT116 cells; format: functional, cell-based
Enterococcus faecalis [3] = experiment: Antimicrobial activity against Enterococcus faecalis ATCC 29212 by CLIS method
Staphylococcus aureus [4] = experiment: Antimicrobial activity against methicillin-susceptible Staphylococcus aureus ATCC 35556 by CLIS method
Staphylococcus aureus [5] = experiment: Antimicrobial activity against methicillin-resistant Staphylococcus aureus L32 clinical isolate assessed as reduction in bacterial load at 2 X MIC over 24 hrs by time-kill assay; format: functional
Procedure, shortened: (§2)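 Time-kill assay at 2× and 4× MIC over 24 h. Starting inoculum 5 × 10⁵ CFU/mL. Read-out is the mean change in bacterial density (log₁₀ CFU/mL) from the starting inoculum at 24 h, compared with a growth control.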

Staphylococcus aureus [6] = experiment: Antimicrobial activity against methicillin-resistant Staphylococcus aureus L44 clinical isolate assessed as reduction in bacterial load at 2 X MIC over 24 hrs by time-kill assay; format: functional; procedure, shortened: as §2
Staphylococcus aureus [7] = experiment: Antimicrobial activity against methicillin-resistant Staphylococcus aureus L32 clinical isolate assessed as reduction in bacterial load at 4 fold MIC over 24 hrs by time-kill assay; format: functional; procedure, shortened: as §2
Staphylococcus aureus [8] = experiment: Antimicrobial activity against methicillin-resistant Staphylococcus aureus L44 clinical isolate assessed as reduction in bacterial load at 4 fold MIC over 24 hrs by time-kill assay; format: functional; procedure, shortened: as §2
Staphylococcus aureus [9] = experiment: Inhibition of methicillin-susceptible Staphylococcus aureus ATCC […] biofilm formation assessed as concentration required to eradicate growth after 24 hrs; format: functional
Procedure, shortened: (§3)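 Modified Calgary pin-lid biofilm device, testing sessile bacteria seeded from an established biofilm. MBIC is the concentration giving no visible growth after 24 h incubation of preformed biofilm with antibiotic. MBEC is the minimal concentration that eradicates CFU/mL growth from the biofilm.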

Staphylococcus aureus [10] = experiment: Inhibition of Staphylococcus aureus ATCC 35556 biofilm formation at MIC
Enterococcus faecalis [11] = experiment: Inhibition of Enterococcus faecalis ATCC 29212 biofilm formation at MIC
Enterococcus faecalis [12] = experiment: Inhibition of Enterococcus faecalis ATCC 29212 biofilm formation assessed as visible growth after 24 hrs
Staphylococcus aureus [13] = experiment: Inhibition of methicillin-susceptible Staphylococcus aureus ATCC 35556 biofilm formation assessed as visible growth after 24 hrs
Enterococcus faecalis [14] = experiment: Inhibition of Enterococcus faecalis ATCC 29212 biofilm formation assessed as concentration required to eradicate growth after 24 hrs
Enterococcus faecalis [15] = experiment: Antimicrobial activity against Enterococcus faecalis ATCC 29212 assessed as reduction in bacterial load at 2 X MIC over 24 hrs by time-kill assay
Enterococcus faecalis [16] = experiment: Antimicrobial activity against Enterococcus faecalis ATCC 29212 assessed as reduction in bacterial load at 4 fold MIC over 24 hrs by time-kill assay
Staphylococcus aureus [17] = experiment: Antimicrobial activity against methicillin-susceptible Staphylococcus aureus ATCC 35556 assessed as reduction in bacterial load at 2 X MIC over 24 hrs by time-kill assay
Staphylococcus aureus [18] = experiment: Antimicrobial activity against methicillin-susceptible Staphylococcus aureus ATCC 35556 assessed as reduction in bacterial load at 4 fold MIC over 24 hrs by time-kill assay
Staphylococcus aureus [19] = experiment: Inhibition of methicillin-resistant Staphylococcus aureus L32 clinical isolate biofilm formation assessed as visible growth after 24 hrs; format: functional; procedure, shortened: as §3
Staphylococcus aureus [20] = experiment: Inhibition of methicillin-resistant Staphylococcus aureus L32 clinical isolate biofilm formation assessed as concentration required to eradicate growth after 24 hrs; format: functional, isolateL32; procedure, shortened: as §3
Staphylococcus aureus [21] = experiment: Inhibition of methicillin-resistant Staphylococcus aureus L44 clinical isolate biofilm formation assessed as visible growth after 24 hrs; format: functional; procedure, shortened: as §3
Staphylococcus aureus [22] = experiment: Inhibition of methicillin-resistant Staphylococcus aureus L44 clinical isolate biofilm formation assessed as concentration required to eradicate growth after 24 hrs; format: functional; procedure, shortened: as §3
Staphylococcus aureus [23] = experiment: Inhibition of methicillin-susceptible Staphylococcus aureus ATCC 35556 biofilm formation assessed as concentration required to eradicate growth after 24 hrs

Row | SMILES | MBC (Staphylococcus aureus [1]) [µM] | MIC (Staphylococcus aureus [1]) [µM] | MBC (Staphylococcus aureus [2]) [µM] | MIC (Staphylococcus aureus [2]) [µM] | pIC50 (HCT-116) | MBC (Enterococcus faecalis [3]) [µM] | MIC (Enterococcus faecalis [3]) [µM] | MBC (Staphylococcus aureus [4]) [µM] | MIC (Staphylococcus aureus [4]) [µM] | log10CFU/ml (Staphylococcus aureus [5]) | log10CFU/ml (Staphylococcus aureus [6]) | log10CFU/ml (Staphylococcus aureus [7]) | log10CFU/ml (Staphylococcus aureus [8]) | Activity (Staphylococcus aureus [10]) | Activity (Enterococcus faecalis [11]) | MBIC (Staphylococcus aureus [13]) [µM] | log10CFU/ml (Enterococcus faecalis [15]) | log10CFU/ml (Enterococcus faecalis [16]) | log10CFU/ml (Staphylococcus aureus [17]) | log10CFU/ml (Staphylococcus aureus [18]) | also measured
1 | CS[C@H]1SC[C@H](N(C)C(=O)[C@H](C)NC(=O)[C@@H](CO)NC(=O)c2cnc3ccccc3n2)C(=O)N(C)[C@@H](C(C)C)C(=O)OC[C@@H](NC(=O)c2cnc3ccccc3n2)C(=O)N[C@@H](C)C(=O)N(C)[C@@H]1C(=O)N(C)[C@H](C(=O)O)C(C)C [DEPSIECHINOSERINE] | > 14 | > 14 | > 14 | > 14 | 5.34 | > 14 | 14 (≈ 15.7 µg/mL) | > 14 | > 14 |  |  |  |  |  |  |  |  |  |  |  | 
2 | CS[C@@H](SC[C@@H](C(=O)N(C)[C@H](C(=O)O)C(C)C)N(C)C(=O)[C@H](C)NC(=O)[C@@H](CO)NC(=O)c1cnc2ccccc2n1)[C@@H](C(=O)N(C)[C@H](C(=O)O)C(C)C)N(C)C(=O)[C@H](C)NC(=O)[C@@H](CO)NC(=O)c1cnc2ccccc2n1 [ECHINOSERINE] | > 14 | > 14 | > 14 | > 14 | 4.87 | > 14 | > 14 | > 14 | > 14 |  |  |  |  |  |  |  |  |  |  |  | 
3 | CS[C@@H]1[C@H]2C(=O)N(C)[C@@H](C(C)C)C(=O)OC[C@@H](NC(=O)c3cnc4ccccc4n3)C(=O)N[C@@H](C)C(=O)N(C)[C@@H](C[S+]1[O-])C(=O)N(C)[C@@H](C(C)C)C(=O)OC[C@@H](NC(=O)c1cnc3ccccc3n1)C(=O)N[C@@H](C)C(=O)N2C (stereo partly drawn) | 7.17 (≈ 8.01 µg/mL) | 1.79 (≈ 2 µg/mL) | 7.17 (≈ 8.01 µg/mL) | 1.79 (≈ 2 µg/mL) | 6.40 | > 14 | 0.22 (≈ 0.246 µg/mL) | 3.58 (≈ 4 µg/mL) | 0.9 (≈ 1.01 µg/mL) | -1.35 | -1.09 | -2.15 | -2.24 | Active | Active | 3.6 | 0.69 | -1.04 | -3.39 | -3.24 | MBEC (Staphylococcus aureus [9]): >4 µM; MBEC (Enterococcus faecalis [12]): >4 µM; MBEC (Enterococcus faecalis [14]): >4 µM
4 | CS[C@H]1SC[C@H]2C(=O)N(C)[C@@H](C(C)C)C(=O)OC[C@@H](NC(=O)c3cnc4ccccc4n3)C(=O)N[C@@H](C)C(=O)N(C)[C@@H]1C(=O)N(C)[C@@H](C(C)C)C(=O)OC[C@@H](NC(=O)c1cnc3ccccc3n1)C(=O)N[C@@H](C)C(=O)N2C [ECHINOMYCIN] | 0.91 (≈ 1 µg/mL) | 0.03 (≈ 0.033 µg/mL) | 0.45 (≈ 0.496 µg/mL) | 0.03 (≈ 0.033 µg/mL) | > 8.52 | 0.11 (≈ 0.121 µg/mL) | 0.01 (≈ 0.011 µg/mL) | 0.45 (≈ 0.496 µg/mL) | 0.01 (≈ 0.011 µg/mL) | 0.61 | 0.423 | -2.39 | -1.23 | Active | Active | 0.03 | 0.04 | -1.42 | -1.54 | -1.79 | MBIC (Staphylococcus aureus [19]): >4 µM; MBIC (Staphylococcus aureus [20]): >4 µM; MBIC (Staphylococcus aureus [21]): >4 µM; MBIC (Staphylococcus aureus [22]): >4 µM; MBIC (Enterococcus faecalis [12]): 0.22 µM; MBIC (Enterococcus faecalis [14]): 0.22 µM; MBEC (Staphylococcus aureus [23]): 0.22 µM
